# Experimental data from ChEMBL document CHEMBL4513216, “Probing the Open Global Health Chemical Diversity Library for Multistage-Active Starting Points for Next-Generation Antimalarials” (ACS Infect Dis, 2020).
# Assay: Toxicity liver stage against HepG2, at 10uM
# Format: cell-based
# Set-up: test concentration 10 uM, cell line HepG2-A16-CD81EGFP
# Details: human, HepG2-A16-CD81EGFP cells; read-out: INHIBITION
# Method in brief: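 Uninfected HepG2-A16-CD81EGFP cells, 3 × 10^3 per well, 1536-well, plated on prespotted compound at 10 μM final, parasite-free screening media added to match infected plates; puromycin 10 μM positive, DMSO 0.5% negative; run in parallel with 48 h PbLuc assay at 37 °C, 5% CO2; viability by CellTiter-Glo luminescence, normalized to controls.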
row,SMILES,cytotoxicity at 10 µM [%]
1,CC(C)c1cc(C(=O)N2CCN(C)[C@@H]3CS(=O)(=O)C[C@@H]32)no1,4.14
2,COCCCN1CCC(N(Cc2noc(C)n2)C(C)=O)C1 (stereo unspecified),-4.22
3,CS(=O)(=O)CCNC(=O)N1CC2(CCCC2)c2ccccc21,0.883
4,NC(=O)c1cnn2c(C3CCN(CCO)CC3)ccnc12,0.695
5,CS(=O)(=O)N1CC[C@]2(O)CCN(c3cc(C#N)ccn3)C[C@@H]2C1,6.36
6,Cn1ccnc1CN1C[C@@H]2OCCN(c3ncccn3)[C@@H]2C1,-73
7,COCCn1nc(C(=O)N(C)Cc2cccnc2)ccc1=O,-144
8,O=C(NCC1CC1)c1c2c(N3CCCC3)ncnc2n2ccccc12,-61.1
9,CCN(CC)CCn1cnc(-c2ccccc2)c1-c1ncc[nH]1,4.03
10,Cc1cc(C)c(-n2cccn2)c(CN2CCOCC(CN(C)C)C2)c1 (stereo unspecified),-8.83
11,Cn1ncc2c(=O)[nH]c(CN3CCCC3c3ccsc3)nc21 (stereo unspecified),-18
12,CC(C(=O)N1CCCC1)S(=O)(=O)Cc1noc(C(C)(C)C)n1 (stereo unspecified),-1.1
13,Nc1nc(CCCNC(=O)C2CCCN(Cc3ccco3)C2)cs1 (stereo unspecified),-0.745
14,Cc1nc(O)cc(C2CCCN(C(=O)CN(C)c3ccccc3)C2)n1 (stereo unspecified),12.8
15,Cc1nnsc1CNC(=O)c1ccc2c(c1)nc(N1CCOCC1)n2C,-13.8
16,COCC(=O)N1CCCC(Cc2cnc(-c3c(C)n[nH]c3C)cn2)C1 (stereo unspecified),-4.51
17,O=C(CCN1CCCC1)N1CC[C@@H](c2ccc3ccccc3c2)[C@H](O)C1,2.97
18,CC(C)N1CCN(C(=O)c2[nH]nnc2Nc2ccccc2F)CC1,6.36
19,Cc1nc(C)n(C2CCCN(C(=O)CCOCC(C)C)C2)n1 (stereo unspecified),-0.734
20,Cc1nc(N(C)C/C=C/c2ccccc2)c2cnn(C)c2n1,0.0448
21,CC(=O)NCC(=O)N1Cc2cc(-c3cc[nH]n3)ccc2C1c1cnco1 (stereo unspecified),13.5
22,CSCCCN1CCCC1c1noc(C(C)C)n1 (stereo unspecified),-12.5
23,COC(=O)C1=C(C)N=C2SCC(=O)N2C1c1cn(C)nc1C (stereo unspecified),8.9

row,SMILES,cytotoxicity at 10 µM [%]
1,CCn1cnnc1C1CCCN(C(=O)COc2ccc(Cl)cc2)C1 (stereo unspecified),-5.26
2,CC(C)CN(Cc1ccc(O)c(C(=O)O)c1)Cc1ccccn1,8.5
3,CCn1cnnc1Cc1nc2c([nH]1)CC(c1ccc(Cl)cc1)CNC2=O (stereo unspecified),-48.9
4,Cc1ccc(-n2cnnn2)cc1NCC(=O)Nc1ccccc1Cl,7.95
5,Cc1noc([C@@H]2C[C@H]3OCC[C@H]3N(S(=O)(=O)N(C)C)C2)n1,-122
6,CN(C)Cc1cc(=O)n2c(n1)CN(C(=O)c1ccc[nH]1)CCC2,-123
7,Cn1cc(CN2CC[C@@H]3[C@@H](CCC(=O)N3CCc3c[nH]cn3)C2)cn1,-9.73
8,Cc1cc(C)n(NC(=O)c2ccccc2F)c(=O)c1,-13.2
9,Cc1n[nH]c(C)c1C1CCCN1C(=O)CNC(=O)C(C)(C)C (stereo unspecified),-29
10,O=C(NCCc1cccs1)[C@]12COC[C@H]1CN(C1CCOCC1)C2,-116
11,COc1ccc(C(C)C)cc1C1CC(=O)NCc2nc(N(C)C)sc21 (stereo unspecified),-1.22
12,CC(C(=O)N(C)Cc1ccco1)n1cncn1 (stereo unspecified),4.4
13,Cc1cc(C)n2nc(C(=O)N[C@H]3C[C@H]4CN(C)CCN4C3)cc2n1,-0.671
14,Cc1cccc(N2CCC(N3CCCC4(CNC(=O)O4)C3)CC2)c1C (stereo unspecified),-6.67
15,CCOc1c(OC)cc(C=Cc2ncc(C(=O)NC)s2)cc1OC,1.62
16,CCNC(c1cccnc1)c1cc(C)cc(C)c1 (stereo unspecified),2.77
17,Fc1ccc2c(c1)C1(CCNCC1)CC2OCC1CC1 (stereo unspecified),4.92
18,O=C(NCC1(O)CCc2ccccc2C1)c1cccs1 (stereo unspecified),13.8
19,Cc1cc(C)n(CC2CCCCN2C(=O)c2ccc3[nH]nnc3c2)n1 (stereo unspecified),2.52
20,Cc1nc(CNC(C)c2ccc(OCC(=O)NC3CC3)cc2)cs1 (stereo unspecified),-2.82
21,Cc1cc(N2CCCC2Cn2nc(C)cc2C)n2ncnc2n1 (stereo unspecified),-2.74
22,CCCS(=O)(=O)NCC(O)c1c(Cl)cccc1Cl (stereo unspecified),7.52
23,CN1CCN(c2ccc(C(=O)N3CCCC(c4ncc[nH]4)C3)cc2)CC1 (stereo unspecified),4.15

row,SMILES,cytotoxicity at 10 µM [%]
1,CNS(=O)(=O)Cc1ccc(CNc2ccc(C#N)cn2)cc1,-6.87
2,CC(O)(CNC(=O)c1cccnc1-n1cccn1)c1ccsc1 (stereo unspecified),2.38
3,O=C(NCc1cc[nH]n1)N1CCCC(N2CCCC2)C1 (stereo unspecified),-3.18
4,Fc1ccc(CN2CCCC(c3nnc(-c4cnccn4)o3)C2)cc1F (stereo unspecified),-8.03
5,CC(NC(=O)NCCCc1n[nH]c(N)c1C#N)c1ccc(F)cc1 (stereo unspecified),-13.7
6,CNS(=O)(=O)c1cccc(CNC(=O)c2c(C)nn(C)c2C)c1,9.26
7,COc1ccc(F)cc1CSCC(=O)N(C)CCC#N,-2.32
8,CCCn1nnnc1COC(=O)C1COc2ccccc2O1 (stereo unspecified),3.72
9,Cc1nc(C)n(Cc2cccc(NC(=O)NC(C)(CO)C3CC3)c2)n1 (stereo unspecified),14.3
10,CC(=O)N1CCCC(C(=O)N2CCC(=Cc3cccc(F)c3)CC2)C1 (stereo unspecified),12
11,CC(C)(CN1CCC2(CCNCC2)CC1)N1CCOCC1,-148
12,CSCCN1CCC(NC(=O)OC(C)(C)C)CC1,12.3
13,O=C(CCc1cc(Cl)no1)N1CCCCC1CCN1CCOCC1 (stereo unspecified),-9.97
14,Cc1nn(C)cc1-c1ccnc(N(C)Cc2ccoc2)n1,23.8
15,NCCc1cn(Cc2ccccn2)c2ccccc12,3.71
16,Cc1cc(C2CCCN(C(=O)COc3cc(F)ccc3F)C2)n[nH]1 (stereo unspecified),-1.3
17,Cc1ccccc1OCCN(C)Cc1noc(CC(C)C)n1,-6.99
18,COc1cc2ccn(CCCO)c(=O)c2cc1F,-7.91
19,CN(C)C(=O)c1ccc(-c2cccc3c2CCNC3)cc1,-2.31
20,Cc1noc(C)c1CN1CCO[C@H]2CNC[C@H]21,5.4
21,CN1CC(=O)N(c2ccsc2)CC12CCN(Cc1nccn1C)C2 (stereo unspecified),-0.269
22,c1cncc(CN2C[C@H]3CCC[C@@H](CNc4cnccn4)[C@H]3C2)c1,-2.1
23,c1cnc(N2CC[C@@H](OCC3CC3)[C@@H]2Cc2cccnc2)nc1,3.26

row,SMILES,cytotoxicity at 10 µM [%]
1,CNC(=O)C1CN(Cc2ccc(C#N)cc2F)c2ccccc2O1 (stereo unspecified),9.44
2,CSCCC(=O)N(C/C=C/c1ccccc1)CCO,-4.47
3,NC(=O)c1ccc(OCCCN2C[C@H](C3CC3)[C@@H](N)C2)cc1,-0.517
4,CC(C)c1cc(NC(=O)Cn2cnc3ccccc3c2=O)[nH]n1,-168
5,Cc1ccc(-c2nc(C(=O)N3CCCCC3CNS(C)(=O)=O)cs2)cc1 (stereo unspecified),-2.14
6,CCCS(=O)(=O)N1CCC(Oc2ccc(C#N)cc2)CC1,3.82
7,CCCc1nnc(N2CCC3(CCC(=O)N(C)C3)CC2)o1,3.96
8,COc1cccc(CN(C)C(C)C(=O)Nc2nc(C)c(C)s2)c1 (stereo unspecified),9.74
9,CN(C)C(=O)CNC(CC(F)(F)F)c1ccc(Cl)cc1 (stereo unspecified),-3.53
10,Cn1c(NCC(O)c2ccc(F)c(F)c2)c(C#N)c(=O)n(C)c1=O (stereo unspecified),-19.9
11,CCc1nc(N)nc(N(C)Cc2nncn2CCOC)c1C,-6.41
12,CSCCC(=O)N1CCc2c(ncnc2N2CCOCC2)C1,-4.88
13,Cc1ncsc1CN(Cc1ccccc1)Cc1ncc[nH]1,-3.22
14,CC(C)(C)OC(=O)NCCNC(=O)c1ccc2cc[nH]c2c1,-0.224
15,Cc1cc(-c2ccc(=O)n(C3CCN(S(C)(=O)=O)CC3)n2)c(C)o1,3.62
16,Cc1cc(C)n(C2CCCN(C(=O)c3c(C)noc3C)C2)n1 (stereo unspecified),-6.41
17,CC(NC1(CNS(C)(=O)=O)CCCC1)c1ccccc1 (stereo unspecified),8.43
18,O=C(CC1CCCC1)N1CCN(c2ccc(-n3cncn3)nn2)CC1,-11.9
19,Cc1nc(CN2CCCC(NCc3ccc(C(N)=O)cc3)C2)no1 (stereo unspecified),-9.47
20,Cn1cc(CN2CCCN(C(=O)c3ccc4c(c3)COC4)CC2)cn1,-4.27
21,CC(C(=O)Nc1ncccn1)N1CCC(n2ccnc2)CC1 (stereo unspecified),-8.15
22,CC(C)Oc1ncc(C(=O)N2CCC(CC(N)=O)CC2)cc1Cl,-9.47
23,CC(C)(C)c1noc(CCCC(=O)N2CCNC(=O)C2)n1,-4.28

row,SMILES,cytotoxicity at 10 µM [%]
1,CC(C)CN1CCCC1c1ccc(C(=O)Nc2cn(C)nn2)s1 (stereo unspecified),-4.69
2,CCCn1nccc1-c1cc(C2CCN(S(C)(=O)=O)CC2)ccn1,-6.94
3,Cc1nccn1CCC1CCN(c2ccncn2)CC1,-9.14
4,Cc1ccccc1C(=O)N1CCOC(c2ncc(CN(C)C)[nH]2)C1 (stereo unspecified),0.53
5,CCN1CCN(C[C@H]2CC[C@@H](Cc3ccc4c(c3)OCO4)O2)CC1,-5.97
6,COc1cccc2c1ccn2CC(=O)Nc1nc[nH]n1,-0.297
7,CN(C)C(=O)Cc1nc(CN2CCCCC2Cn2cccn2)cs1 (stereo unspecified),6.04
8,CCC(CNC1CCN(C(C)=O)CC1)Oc1cccc(C)c1 (stereo unspecified),6.42
9,CCN(CC)C[C@H]1CN2CC[C@H]1C[C@@H]2CNC(=O)Nc1ccsc1,-17.8
10,Cc1ccc(CN2CCc3[nH]nc(C(=O)N(C)C)c3C2)o1,0.081
11,Cc1nc(N2CCOCC2)nc(C)c1NC(=O)COc1ccccc1,4.17
12,Cc1nc(CSCCC(=O)NCc2ccc(N(C)C)cc2)cs1,-14.2
13,O=C(NCC1(O)CCOCC1)c1ccc(F)cc1,-9.52
14,O=c1oc(-c2ccc(F)cc2)nn1CC1CCCCO1 (stereo unspecified),2.35
15,Fc1cccc(N2CCCC3(CN(Cc4ccccn4)CCO3)C2)c1 (stereo unspecified),2.29
16,Cc1nc(-c2cncnc2C2CCCNC2)no1 (stereo unspecified),6.88
17,COc1cccc(-c2nc(C)c(C(=O)N[C@@H](CCSC)C(=O)O)s2)c1,-1.64
18,Cc1cc(CN2CCCC2c2noc(C(C)C)n2)on1 (stereo unspecified),-0.713
19,CN1CCCn2c(nc(CNS(=O)(=O)C3CC3)cc2=O)C1,5.92
